# Screening data (PubChem BioAssay)
# Scp-1 inhibitor: Scp-1 phosphatase inhibitors, primary screen, biochemical, colorimetric, uHTS. Carboxy-terminal domain RNA polymerase II polypeptide A small phosphatase 1 (Homo …. Recombinant Scp1, phosphopeptide, malachite green phosphate absorbance. inhibition, % at 20 µM. 340,000 tested, 0.88% active. AID 493091, 2011;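 active means inhibition above about 50% at 20 µM, limit read from the data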;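 further: plate controls were DMSO wells with enzyme for no effect and wells lacking enzyme for full effect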
# Target sequence (Q9GZU7 76-261 limits assumed): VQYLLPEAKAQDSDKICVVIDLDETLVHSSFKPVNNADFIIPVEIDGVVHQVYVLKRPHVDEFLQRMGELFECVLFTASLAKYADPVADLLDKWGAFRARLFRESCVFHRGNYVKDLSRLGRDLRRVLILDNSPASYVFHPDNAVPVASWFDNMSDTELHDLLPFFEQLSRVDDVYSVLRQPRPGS
#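 Test system – truncated SCP-1 phosphatase (76-261aa) · Reagent – Phosphorylated 17-residue peptide substrate · Incubation – 45 min room-temperature reaction, 5 min colour, 30 min stabiliser · Detection – colorimetric phosphate reagent with accelerator and stabiliser, absorbance at 630 nm · Measure – % inhibition at 20 µM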
# Rpn11 block: Rpn11 (PSMD14) deubiquitinase inhibitors, primary screen, biochemical, fluorescence polarization, uHTS | 26S proteasome non-ATPase regulatory subunit 14 (Homo sapiens), O00487 | human 26S proteasome, Ub4-pepOG fluorescence polarization; 20S core pre-blocked with epoxomicin | inhibition, % at 20 µM | 360,000 tested, 0.59% active | AID 588493, 2011;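 active means inhibition at 20 µM, scaled to each plate's controls, above about 33%, limit read from the data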
# DNMT1 block: human DNMT1 methyltransferase inhibitors, primary screen, biochemical, molecular beacon, fluorescence, HinP1I cleavage, uHTS | DNA (cytosine-5)-methyltransferase 1 (Homo sapiens), P26358 | inhibition (reported as % activation of signal), % at 10 µM | 360,000 tested, 0.83% active | AID 588458, 2011; in the data active means inhibition above about 50%
# LMPTP inh: LMPTP phosphatase inhibitors, primary screen, biochemical, fluorescence intensity, uHTS; recombinant LMPTP-A, OMFP fluorogenic substrate; inhibition, % at 20 µM; 360,000 tested, 0.22% active;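 active means compounds that cut the enzyme signal by at least half of the control window in the single-dose screen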;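 further: plate controls were DMSO wells with enzyme plus substrate for no effect and substrate without enzyme for full effect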
# Target sequence (P24666 whole entry, looked up): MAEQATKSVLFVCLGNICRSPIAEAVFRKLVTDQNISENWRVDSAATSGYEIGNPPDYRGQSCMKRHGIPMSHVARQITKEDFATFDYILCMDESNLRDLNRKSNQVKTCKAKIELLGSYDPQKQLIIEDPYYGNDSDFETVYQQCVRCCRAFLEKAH
#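 test system = LMPTP-A | amount = 0.625 nM LMPTP-A final | reagent = fluorogenic phosphatase substrate OMFP at 400 µM final | incubation = 50 min at room temperature | benchmarks = no-enzyme low control, uninhibited high control | medium = Bis-Tris pH 6.0, DTT, detergent | signal = fluorescence intensity of OMFP turnover product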
# STEP block: STEP phosphatase inhibitors, primary screen, biochemical, fluorescence intensity, uHTS | recombinant STEP, OMFP fluorogenic substrate | inhibition, % at 20 µM | 360,000 tested, 0.25% active | AID 588621, 2011;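 active means inhibition at 20 µM, scaled per plate between control wells, above about 37%, limit read from the data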;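 further: 0% = DMSO with enzyme and substrate and 100% = substrate only without enzyme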
#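 Assay system: isolated STEP enzyme. Buffer or medium: pH 6.0 Bis-Tris with DTT and Tween 20. Also added: fluorogenic phosphatase substrate OMFP at 25 µM final. Dosing: 20 µM, 1% DMSO. Timing: 20 min reaction, room temperature, in the dark. Measured by: fluorescence intensity, excitation 480 nm, emission 540 nm. Evaluation: normalized % inhibition.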
# * hit, by the source's call; x = no result shown. Shown are actives, neighbours in structure and some others; about 2% of the full set was active somewhere.
SMILES,Scp-1 inhibitor,Rpn11 block,DNMT1 block,LMPTP inh,STEP block
O=C1N(Cc2ccccc2)c2ccccc2OC1(F)F,x,0,-2,0,2
O=C(O)C1Nc2c(C(F)(F)F)ccc(Cl)c2C2C=CCC12 (stereo unspecified),2,2,7,-1,3
CCc1nc(N)nc(N)c1-c1ccc(Cl)c(N=[N+]=[N-])c1,5,-1,-8,58*,-1
CC1CN(CCOc2ccccc2C(C)C)CC(C)O1 (stereo unspecified),-11,6,2,1,-1
O=C1C(=Cc2ccc(Br)o2)C(=O)c2ccccc21,65*,x,108*,78*,96*
CN1C(=O)S/C(=C/c2ccc(OCc3cccc(C(=O)O)c3)cc2)C1=O,52*,1,1,4,2
N=C1S/C(=C\c2cccc3ccccc23)C(=O)N1c1ccc(F)cc1,1,2,46,2,4
O=C(CN1CCCCC1)Nc1ccccc1,-10,-2,-1,1,-3
CCSc1ccc([C@@H]2[C@@H]3C(=O)N(CC)C(=O)[C@@H]3[C@]3(C(=O)OC)CCCCN23)cc1,-6,10,2,1,0
COn1c(=O)c(-c2ccc(C)cc2)[n+]([O-])c2ccccc21,-4,-2,-3,0,0
Nc1c(C(=O)NC2CC2)sc2nc3c(c(-c4ccco4)c12)CC/C3=C/c1ccco1,84*,-26,91*,71*,15
c1ccc(OCCn2cnc3ccccc32)cc1,-3,-5,0,1,1
O=C1C=C(N(CCO)Cc2ccccc2)c2ccccc2C1=O,-3,3,77*,8,1
CCN=C1NN=C(c2ccc(C)cc2)CS1,-3,41*,-13,0,-2
CCOC(=O)c1c2c(n(-c3ccc(OC)cc3)c1C)C(=O)C(=O)c1ccccc1-2,-13,14,86*,21,8
O=S(=O)(NCC(c1ccc2c(c1)OCO2)N1CCN(c2ccccc2)CC1)c1ccccc1 (stereo unspecified),-4,3,-4,4,-1
CCOc1cc(/C=C\c2nc(O)c([N+](=O)[O-])c(=O)[nH]2)ccc1OC(C)C,-2,-7,4,-1,0
CC(C)CN1CC(Br)C(=O)NC1=O (stereo unspecified),-5,-2,2,-1,-3
COc1ccc(C(NC(=O)C2CCN(CCOc3ccc(Cl)cc3Cl)CC2)c2ccccn2)cc1 (stereo unspecified),x,0,2,0,0
COc1cccc(N=C2NC(=O)/C(=C/c3cc([N+](=O)[O-])ccc3O)S2)c1,44,x,3,88*,50*
Cc1ccc2[nH]cc(/C=C/c3cc[n+](C)cc3)c2c1,14,x,4,0,-51
CC(=O)c1cccc(S(=O)(=O)Nc2ccccc2N2CCOCC2)c1,-5,1,2,-1,-4
COc1ccc2nc3cc(Cl)ccc3c(Nc3ccc(O)c(CN4CCN(C)CC4)c3)c2c1,-10,-18,68*,22,6
COc1ccc(C2CC(c3ccc(F)cc3)=NN2c2ccccc2)cc1OC (stereo unspecified),-12,42*,-11,5,0
Nc1c(N(CCC2=CCCCC2)C(=O)c2ccc([N+](=O)[O-])o2)c(=O)[nH]c(=O)n1Cc1ccccc1,-2,39*,-6,1,-2
O=C(N/N=C/c1cccnc1)c1ccc(F)cc1,4,-2,-1,0,-2
CCCN1CCc2c(sc(NC(=S)NC(=O)c3ccccc3)c2C#N)C1,-8,x,1,59*,-58
O=C(ONc1ccc(N=NC(=O)c2ccccc2O)cc1)c1ccccc1,91*,0,4,22,-1
